Laboratory results as given in BindingDB's records for doi:10.1016/j.ejmech.2020.112062 (Mansoura University, 2020).
pIC50: −log10 of the molar value.

Target: Transcription factor p65 (Human, UniProt Q04206)
Experiment: Inhibition of NFkappaB p65 in human RPMI-8226 cells incubated for 2 hrs by ELISA
Procedure, shortened: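 Target levels measured by ELISA kits in RPMI-8226 cells. Cells were seeded and grown 24 h at 37 °C, then exposed 72 h to a semi-log series of concentrations. Sample was incubated 2 h at 37 °C, followed by detection reagents A and B (1 h each), TMB substrate and stop solution, with OD read at 450 nm. IC50 was taken from sigmoidal dose-response nonlinear regression of % activity.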

Transcription factor p65, sequence (Q04206 whole entry): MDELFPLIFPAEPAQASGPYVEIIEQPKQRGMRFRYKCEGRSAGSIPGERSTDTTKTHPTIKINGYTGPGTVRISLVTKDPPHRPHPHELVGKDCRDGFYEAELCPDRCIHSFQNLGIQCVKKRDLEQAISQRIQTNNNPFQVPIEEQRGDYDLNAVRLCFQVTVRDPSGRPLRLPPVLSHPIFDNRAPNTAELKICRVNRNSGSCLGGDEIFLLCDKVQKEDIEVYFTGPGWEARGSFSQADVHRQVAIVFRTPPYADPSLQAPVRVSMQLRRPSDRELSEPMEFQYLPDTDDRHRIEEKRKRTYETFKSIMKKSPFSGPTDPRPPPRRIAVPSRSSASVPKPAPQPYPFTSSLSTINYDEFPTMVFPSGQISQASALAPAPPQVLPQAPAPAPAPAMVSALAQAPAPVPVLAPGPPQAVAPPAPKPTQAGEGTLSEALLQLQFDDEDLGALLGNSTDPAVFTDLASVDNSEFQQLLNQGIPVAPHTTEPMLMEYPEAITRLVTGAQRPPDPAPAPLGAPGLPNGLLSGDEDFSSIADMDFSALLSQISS

SMILES | pIC50
COc1ccc(/C=C/C(=O)c2nnn(-c3ccc(Cl)cc3)c2C)cc1OC | 6.87
COc1cc2ncnc(Nc3ccc(F)c(Cl)c3)c2cc1OCCCN1CCOCC1 [ZD1839] | 7.26
